The values below come from ChEMBL document CHEMBL3393003, “1,2,3,9b-Tetrahydro-5H-imidazo[2,1-a]isoindol-5-ones as a new class of respiratory syncytial virus (RSV) fusion inhibitors. Part 2: identification of BTA9881 as a preclinical candidate” (Bioorg Med Chem Lett, 2015).

The subject of data set [1] is Respiratory syncytial virus. The experiment in a line: Antiviral activity against respiratory syncytial virus A2 assessed as inhibition of early virus replication cycle by time of addition assay. Format: functional, organism-based.
Data set [2] can be described thus: Apparent volume of distribution in Sprague-Dawley rat at 8.8 mg/kg, iv. The note with it: in vivo, read-out: Vz. It counts as ADME, organism-based. Further details: dose 8.8 mg/kg, route intravenous.
Data set [3] has as its system Respiratory syncytial virus. In words: Antiviral activity against respiratory syncytial virus A2 infected in human Hep2 cells assessed as reduction in virus-induced cytopathic effect after 5 days by MTT assay. The note with it: A2, HEp-2, 120 h. Format: functional, organism-based. In outline:
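HEp2 cells (1.0 × 10⁴/well) infected at low moi (RSV A2 at moi 0.01) and added to serial compound dilutions; incubated 5 days at 37 °C, 5% CO₂. CPE read by MTT (1 mg/ml) metabolism after 2 h incubation.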
(Protection from cytopathic effect is a common read-out in antiviral testing.)

Data set [4] in a line: Oral bioavailability in Sprague-Dawley rat at 19 mg/kg. It counts as ADME, organism-based. As to conditions: in vivo. In outline:
(§1)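 Male Sprague Dawley rats, n = 2, oral dose as suspension in hydroxypropylmethylcellulose, in carboxymethylcellulose, or in 0.5% HPMC/0.5% benzyl alcohol/0.4% Tween80. Cmax (µM), T1/2 and F (%) derived from plasma levels.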

The nature of data set [5]: Elimination half life in Sprague-Dawley rat at 8.8 mg/kg, iv. Format: ADME, organism-based. As to conditions: in vivo, read-out: beta t1/2 (converted). Further details: dose 8.8 mg/kg, route intravenous.
Data set [6] can be described thus: Oral bioavailability in dog. As to conditions: in vivo. It counts as ADME, organism-based, Canis lupus familiaris.
A short description of data set [7]: Plasma clearance in Sprague-Dawley rat at 8.8 mg/kg, iv. It counts as ADME, organism-based. Further details: dose 8.8 mg/kg, route intravenous.
In data set [8] the test system is Respiratory syncytial virus. The experiment in a line: Resistance index, ratio of EC50 for drug resistant respiratory syncytial virus Long expressing F protein Q494L mutant to EC50 for wild type Respiratory syncytial virus Long.
Data set [9] deals with Respiratory syncytial virus. The experiment in a line: Antiviral activity against respiratory syncytial virus Long infected in human Hep2 cells assessed as reduction in virus-induced cytopathic effect after 5 days by MTT assay. It counts as functional, organism-based. The note with it: HEp-2, 120 h.
The nature of data set [10]: Cmax in Sprague-Dawley rat at 19 mg/kg, po. Set-up: dose 19 mg/kg, route oral. Format: ADME, organism-based. As to conditions: in vivo. In outline:
as §1

Data set [11] in a line: Elimination half life in Sprague-Dawley rat at 19 mg/kg, po. It counts as ADME, organism-based. Further details: dose 19 mg/kg, route oral. The note with it: in vivo, read-out: beta t1/2 (converted). The method, boiled down: as §1
A short description of data set [12]: Kinetic solubility in isotonic phosphate buffer at pH 6.5 by nephelometry. It counts as physicochemical. As to conditions: read-out: Kinetic_solubility. In outline: (§2)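 Compound dissolved in DMSO and added to 0.01 M HCl (pH 2) or pH 6.5 isotonic phosphate buffer, 1% final DMSO. Solubility range determined by nephelometry.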
Data set [13] concerns Respiratory syncytial virus. The experiment in a line: Antiviral activity against respiratory syncytial virus B1 infected in human Hep2 cells assessed as reduction in virus-induced cytopathic effect after 5 days by MTT assay. As to conditions: B1, HEp-2, 120 h. Format: functional, organism-based.
In data set [14] the test system is Respiratory syncytial virus. The experiment in a line: Antiviral activity against respiratory syncytial virus A2 by yield reduction assay. It counts as functional, organism-based.
For data set [15], the system named is Respiratory syncytial virus. In words: Resistance index, ratio of EC50 for VP-14637 resistant respiratory syncytial virus Long expressing F protein D489Y mutant to EC50 for wild type Respiratory syncytial virus Long.
The test system of data set [16] is Respiratory syncytial virus. In words: Antiviral activity against respiratory syncytial virus A2 by plaque reduction assay. Format: functional, organism-based. Background: In a plaque reduction assay, fewer plaques than in the control indicate reduced infectivity or spread.
Data set [17] is described as follows: Kinetic solubility in 0.01M HCl buffer at pH 2.0 by nephelometry. It counts as physicochemical. The note with it: read-out: Kinetic_solubility. The method, boiled down:
as §2

A short description of data set [18]: Lipophilicity, log D of the compound at pH 7.4 by chromatography. It counts as physicochemical. As to conditions: buffer. In outline: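 Effective logD measured chromatographically on an LC-ABZ column, octanol-saturated mobile phase at pH 7.4.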
Data set [19] relates to Respiratory syncytial virus. In words: Resistance index, ratio of EC50 for drug resistant respiratory syncytial virus B1 expressing F protein L141F mutant to EC50 for wild type Respiratory syncytial virus B1. It counts as functional.

The structures appear in SMILES notation. Converted amounts (≈) assume the structure as drawn. The source made the active and inactive calls. The calls are words filed in the database; no cut-off is given here. Where only a bound is given, the exact number is not on record here.

Usually EC50 stands for the concentration at which the effect is half-maximal. The bioavailability is the share of a dose that reaches the circulation, judged against a reference dose that is usually intravenous. In general, clearance refers to the rate of elimination divided by the concentration. A high value points to efficient removal. Broadly, the Cmax is the highest concentration seen after dosing. In general, chromatographic logD refers to a lipophilicity value derived from retention on a column. Lower therefore signals lower lipophilicity. `O=C(c1cccnc1)N1CCN2C(=O)c3ccncc3[C@]12c1ccc(Cl)cc1` [BTA-9881]: the result in data set [1], in [14] and in [16] was Active. For the same molecule, the Vd in data set [2] was 1.7 L/kg. In addition, the EC50 in [3] is 48 nM; in data set [9] it was 59 nM; in data set [13], 160 nM. For the same molecule, the bioavailability in [4] and in data set [6] was 100% throughout. Further, the half-life in data set [5] and in data set [11] was 4.5 h in each case. Besides, the clearance in data set [7] came to 4.5 mL/min/kg. Further, the “Ratio EC50” value in data set [8] is reported as 40; in data set [15], more than 1800; in [19], more than 100. In data set [10], this molecule returned a peak concentration (Cmax) of 23 µM. Further, the figures for the solubility kinetic in data set [12] and in [17] were 50 µg/mL (≈ 128 µM) and more than 100 µg/mL, respectively. In addition, in data set [18], the chromatographic logD came to 2.1.
